According to ChEMBL document CHEMBL1134702, “Arylalkylidene rhodanine with bulky and hydrophobic functional group as selective HCV NS3 protease inhibitor” (Bioorg Med Chem Lett, 2001):

Assays:
NS3 = NS3 (Hepatitis C virus, UniProt A3EZJ3); assay: Inhibitory activity against hepatitis C virus (HCV) NS3 protease; design: species or system Hepacivirus hominis
Outline: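 His-tagged HCV NS3 fusion expressed in BL21(DE3) E. coli, purified, quantified by densitometry against BSA. Reaction started with GST-bead 5A5B substrate (3 µg); 37 °C, 15 min or <40% conversion. Cleavage read by SDS-PAGE, Coomassie, densitometry; IC50 determined.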

Plasminogen = Plasminogen (Homo sapiens, UniProt P00747); assay: Inhibitory activity against plasmin
Outline: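 Fluorogenic casein-substrate protease kit assay using 0.002U plasmin per reaction at 30 °C, stopped within the linear phase of the reaction; IC50 determined.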

Chain of Plasminogen (P00747 97-580 limits assumed): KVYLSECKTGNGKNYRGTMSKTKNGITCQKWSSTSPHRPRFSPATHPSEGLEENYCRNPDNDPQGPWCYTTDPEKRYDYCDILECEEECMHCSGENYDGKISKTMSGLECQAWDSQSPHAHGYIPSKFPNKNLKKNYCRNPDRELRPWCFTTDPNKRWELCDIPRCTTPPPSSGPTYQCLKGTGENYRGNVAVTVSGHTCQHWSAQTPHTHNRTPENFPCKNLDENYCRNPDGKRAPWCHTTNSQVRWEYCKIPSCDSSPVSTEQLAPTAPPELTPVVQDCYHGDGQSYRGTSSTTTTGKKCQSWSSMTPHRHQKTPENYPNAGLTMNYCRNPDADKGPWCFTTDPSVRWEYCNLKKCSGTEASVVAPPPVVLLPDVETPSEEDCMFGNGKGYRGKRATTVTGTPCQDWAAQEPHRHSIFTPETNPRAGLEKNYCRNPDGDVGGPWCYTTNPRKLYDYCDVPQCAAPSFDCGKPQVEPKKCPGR
Chain of Plasminogen (P00747 581-810 limits assumed): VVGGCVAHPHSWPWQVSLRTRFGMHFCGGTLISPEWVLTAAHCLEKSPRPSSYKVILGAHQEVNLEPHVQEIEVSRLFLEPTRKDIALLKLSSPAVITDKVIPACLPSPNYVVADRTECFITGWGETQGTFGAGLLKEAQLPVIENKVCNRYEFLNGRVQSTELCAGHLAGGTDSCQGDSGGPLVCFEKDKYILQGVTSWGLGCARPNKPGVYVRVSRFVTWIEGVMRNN
Chain of NS3 (A3EZJ3 whole entry, the tested form may be a part): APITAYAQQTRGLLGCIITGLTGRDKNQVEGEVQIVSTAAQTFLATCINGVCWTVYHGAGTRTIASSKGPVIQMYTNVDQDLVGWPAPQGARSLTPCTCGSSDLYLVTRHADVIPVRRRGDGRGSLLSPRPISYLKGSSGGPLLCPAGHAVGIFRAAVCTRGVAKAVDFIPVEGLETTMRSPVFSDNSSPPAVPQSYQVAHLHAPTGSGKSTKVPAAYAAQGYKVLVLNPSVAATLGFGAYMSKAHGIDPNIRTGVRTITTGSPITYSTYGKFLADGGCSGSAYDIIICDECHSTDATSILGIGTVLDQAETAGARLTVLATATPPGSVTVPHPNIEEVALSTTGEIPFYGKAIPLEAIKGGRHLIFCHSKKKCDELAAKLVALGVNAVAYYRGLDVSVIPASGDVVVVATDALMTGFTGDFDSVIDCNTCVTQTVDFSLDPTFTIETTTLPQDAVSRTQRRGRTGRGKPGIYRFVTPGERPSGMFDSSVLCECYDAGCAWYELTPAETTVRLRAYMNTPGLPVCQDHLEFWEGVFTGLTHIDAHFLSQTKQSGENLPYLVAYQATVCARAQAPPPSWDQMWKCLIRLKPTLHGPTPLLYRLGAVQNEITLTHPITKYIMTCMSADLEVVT

SMILES	IC50 (NS3) [µM]	IC50 (Plasminogen) [µM]
O=C(O)CN1C(=O)/C(=C/c2cc([N+](=O)[O-])ccc2F)SC1=S	64	13
C/C(=C1/SC(=S)N(CC(=O)O)C1=O)c1ccc(-c2ccccc2)cc1	20	7
COC(=O)CN1C(=O)/C(=C/c2cc3c(cc2[N+](=O)[O-])OCO3)SC1=S	71	< 1
CCOC(=O)CN1C(=O)/C(=C(\C)c2cccc(NS(=O)(=O)c3ccc(-c4ccc(S(=O)(=O)NCCNC(=O)OC(C)(C)C)cc4)cc3)c2)SC1=S	15	20
C=CCN1C(=O)/C(=C/c2cc3c(cc2[N+](=O)[O-])OCO3)SC1=S	40	< 1
CCOC(=O)CN1C(=O)/C(=C(\C)c2cccc(OC(=O)N[C@@H](CC(C)C)C(=O)N(CCN(Cc3ccc(C(=O)OC)cc3)Cc3ccc(C(=O)OC)cc3)Cc3ccc(Cl)cc3)c2)SC1=S	16	20
